In the test the target is DlRBL (Dicentrarchus labrax rhamnose-binding lectin) (Dicentrarchus labrax, UniProt A0A8P4K6Y8). Briefly: inhibition of hemagglutination of rabbit erythrocytes by purified lectin. In kind it is biochemical. The settings on record: TBS pH 7.4, 5 mM CaCl2; 1% rabbit erythrocytes. An outline of the steps: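 Purified lectin (250 μg/ml stock, dialysed in TBS) was serially 2-fold diluted in TBS with 0.1% gelatin. Inhibitor series of monosaccharides, disaccharides and yeast mannan were used at decreasing concentrations starting from 100 mM. Rabbit erythrocytes were washed three times in PBS and suspended at 1% in TBS-gelatin, then added in equal volume. Agglutination was scored after 1 h at 37°C.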

Here are results for 1 compound from PMC4607264 (Developmental and comparative immunology, 2014).

In brackets after ≈: the same amount, converted by molar mass.

Regarding `OC[C@H]1OC(O)[C@H](O)[C@@H](O)[C@H]1O` (stereo partly drawn) [D-galactose], the “Minimum inhibitory concentration” value came to 70.0 mM (≈ 12.6 mg/mL).
